Only some compounds are listed: those with a hit (about 2.7% of all), similar ones and a draw of the others.
MC4R antag cAMP = blocks human MC4R cAMP signaling; P32245; MC4R-expressing cells, MTII-stimulated cAMP, LANCE TR-FRET; inhibition, % at 6.5 µM; actives 0.48% (n = 360,000); AID 540295;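 active means inhibition above its plate's cutoff, the mean of tested wells on that plate plus 3 SD, cut at about 29% in these data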
Target sequence (P32245 whole entry, looked up): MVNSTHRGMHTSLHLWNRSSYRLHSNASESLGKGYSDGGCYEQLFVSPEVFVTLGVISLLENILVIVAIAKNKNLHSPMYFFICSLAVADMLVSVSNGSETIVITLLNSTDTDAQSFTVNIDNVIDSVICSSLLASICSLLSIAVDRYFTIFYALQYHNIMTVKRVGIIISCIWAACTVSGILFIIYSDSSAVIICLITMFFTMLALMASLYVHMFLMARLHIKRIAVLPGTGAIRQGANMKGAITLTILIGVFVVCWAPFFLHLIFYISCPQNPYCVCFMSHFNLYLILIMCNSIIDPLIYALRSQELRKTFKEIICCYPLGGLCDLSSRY
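System: U2OS-MC4R stable cell line; Technique: Eu-cAMP/anti-cAMP TR-FRET, emission 671 nm; Repeats: single well per compound; Also added: Melanotan II; Dosing: one concentration, 6.5 µM nominal; Schedule: 30-min compound, 1-h challenge, 1-h detection, room temperature.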
NR2E3 ag-1 = agonists of human NR2E3 nuclear receptor; inhibition of corepressor binding, % at 3.98 µM; Q9Y5X4; actives 0.35% (n = 360,000); CHO-S Gal4-NCOR/VP16-NR2E3 two-hybrid, luciferase;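 active means inhibition above the mean of all tested compounds plus 3 SD, cut at about 70% in these data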;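 further: higher means lower luciferase signal from less NR2E3 corepressor binding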
Target sequence (Q9Y5X4 whole entry, looked up, the tested form may be a part): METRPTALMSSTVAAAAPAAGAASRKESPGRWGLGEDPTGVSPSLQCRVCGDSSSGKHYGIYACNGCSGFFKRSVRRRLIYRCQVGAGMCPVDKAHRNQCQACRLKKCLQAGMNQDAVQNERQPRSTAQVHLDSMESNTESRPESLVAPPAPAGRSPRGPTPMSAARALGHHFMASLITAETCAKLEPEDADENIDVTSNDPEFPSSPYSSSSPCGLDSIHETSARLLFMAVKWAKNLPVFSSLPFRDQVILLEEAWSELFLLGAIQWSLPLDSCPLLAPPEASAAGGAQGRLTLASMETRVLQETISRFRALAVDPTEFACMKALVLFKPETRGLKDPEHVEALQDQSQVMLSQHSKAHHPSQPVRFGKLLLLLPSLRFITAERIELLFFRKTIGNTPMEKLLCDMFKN
MC4R barr agon = human MC4R agonism via beta-arrestin; U2OS MC4R beta-arrestin complementation, luminescence; percent of melanotan II response, DMSO zero; activation, % at 8.9 µM; actives 0.98% (n = 360,000); AID 540308;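 active means activation above a per-plate cutoff, the mean activation of sample wells on that plate plus 3 SD, cut at about 8% in these data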
NR1D1 modulator = modulates human Rev-erb alpha binding to DNA. P20393. Rev-erbα–FITC-DNA binding, fluorescence polarization, 90 min. activity, % at 10 µM. actives 0.79% (n = 370,000);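 active means activity above about 14%, limit read from the data; passing the limit was not always enough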
NR2E3 ag-2 = agonists of human nuclear receptor NR2E3. GST-NR2E3/biotin-RetCOR TR-FRET, 1536-well. inhibition of corepressor binding, % at 4.78 µM. Q9Y5X4. AID 2300. actives 0.12% (n = 320,000);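 active means percent inhibition above the cutoff of mean plus 3 SD of all tested compounds, set per screening campaign, cut at about 20% in these data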
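Material: NR2E3–RetCOR corepressor complex | Quantity: 1.35 nM GST-tagged NR2E3 final | Schedule: 5 h at 4 °C | Replication: Singlicate compound wells | Reagent: RetCOR corepressor, biotinylated, 7 nM | Controls: Biotin wells as high control, 0.6% DMSO wells as low control | Signal: TR-FRET, Eu(K)-anti-GST donor, streptavidin-D2 acceptor, ex 340, em 617/671 nm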
PG9 Ab binder = binds the HIV-1 gp120 antibody PG9. TR-FRET gp120-PG9 antibody binding. inhibition, % at 6.7 µM. actives 0.43% (n = 360,000). AID 624416; in the data active means inhibition above about 8.5%
NR2E3 ag confirm-1 = NR2E3 (human) agonism, confirmation; shares compounds with NR2E3 ag-2; cell-free NR2E3 corepressor release, TR-FRET, 5 h; activation (reported as inhibition), % at 3.98 µM; actives 39% (n = 360); AID 2379; in the data active means activation above about 20%
PPARg-NCOR2 ag = counter-screen for NR2E3 agonists: human PPARgamma-NCOR2 interaction agonists. AID 504787. shares compounds with NR2E3 ag-2. TR-FRET PPARg-NCOR2 coregulator interaction, biochemical. actives 45% (n = 360). inhibition, % at 3.98 µM; in the data active means inhibition above about 20%
cAMP nonselect = nonselective cAMP signaling inhibitor, MC4R antagonist counter-screen | actives 26% (n = 1,600) | parental U2OS, forskolin cAMP, LANCE TR-FRET | inhibition, % at 6.5 µM | shares compounds with MC4R antag cAMP;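 active means mean inhibition over triplicates above the low-control well mean plus 3 SD, set per campaign, cut at about 13% in these data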;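 further: signal is single emission at 671 nm which falls as cellular cAMP rises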
MC4R antag conf = human MC4R cAMP antagonism confirmation; shares compounds with MC4R antag cAMP; MC4R-expressing cells, MTII-stimulated cAMP, TR-FRET; AID 602195; actives 27% (n = 1,600); inhibition, % at 6.5 µM; in the data active means inhibition above about 29%
MC4R barr conf = human MC4R beta-arrestin agonism confirmation; activation, % at 8.9 µM; U2OS MC4R beta-arrestin recruitment, luminescence; scaled DMSO 0%, Melanotan II 100%; shares compounds with MC4R barr agon; actives 31% (n = 2,400);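 active means mean activation across replicates above the hit cutoff set in the earlier primary screen, cut at about 8% in these data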
MOR-DOR barr ag = OPRM1-OPRD1 heterodimer agonism counter-screen; shares compounds with MC4R barr agon; U2OS PathHunter beta-arrestin, beta-gal luminescence; percent of deltorphin B response, DMSO zero; activation, % at 9.2 µM; actives 5.8% (n = 2,400);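 active means mean activation across replicates exceeds the hit threshold derived in the earlier primary screen, cut at about 18% in these data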
NR2E3 ag confirm-2 = NR2E3 agonism confirmed in two-hybrid assay. shares compounds with NR2E3 ag-1. CHO-S mammalian two-hybrid NR2E3-NCOR, luciferase luminescence. inhibition, % at 3.98 µM. actives 51% (n = 2,300). AID 624378;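 active means average inhibition above a cutoff equal to the mean inhibition of all tested compounds plus one SD, cut at about 70% in these data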
VP16 counter = reduces GAL4-VP16 reporter signal in NR2E3 counterscreen; shares compounds with NR2E3 ag-1; CHO-S GAL4-VP16 luciferase reporter, luminescence; inhibition, % at 3.98 µM; actives 29% (n = 2,300); AID 624379;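 active means mean inhibition above a cutoff equal to the average over all tested compounds plus one standard deviation, cut at about 70% in these data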;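 further: luciferase from a UAS reporter driven by GAL4-VP16 transactivation; higher means less reporter light so more repression of VP16 activity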
Of the large screens only hits and unclear results are named; the others gave an inactive call (follow-up assays come after a bar, where shown).

CC(C)(C)C(=O)NC(=S)Nc1sc2c(c1C(N)=O)CCC2	none
CCc1oc2ccccc2c1C(=O)c1cc(Br)c(O)c(Br)c1	NR2E3 ag-1 92, NR2E3 ag-2 38 | NR2E3 ag confirm-1 31 | PPARg-NCOR2 ag 45 | NR2E3 ag confirm-2 98 | VP16 counter 79
CC(C)c1nc2sc3c(=O)[nH]c(=S)[nH]c3c2c2c1CCCC2	NR2E3 ag-2 24 | NR2E3 ag confirm-1 45 | PPARg-NCOR2 ag 44
Cc1ccc(S(=O)(=O)N2CCOCC2)c2nsnc12	none
COc1ccc(Br)cc1Cn1nnc(C(=O)Nc2ccc3c(c2)OCCO3)c1N	none | NR2E3 ag confirm-2 inactive | VP16 counter inactive
Cn1cc(Cl)c(-c2n[nH]c(=S)n2-c2ccc(F)cc2)n1	NR2E3 ag-2 20 | NR2E3 ag confirm-1 inactive | PPARg-NCOR2 ag inactive
O=C(NCC1CCCO1)c1cccc(S(=O)(=O)Nc2ccc(F)cc2)c1 (centres undefined)	none
CCOC(=O)c1c(NC(=O)CSc2nnc(Cc3ccccc3)o2)sc(C(C)=O)c1C	NR2E3 ag-2 32 | NR2E3 ag confirm-1 inactive | PPARg-NCOR2 ag inactive
O=C1OC[C@H](Cc2ccc3c(c2)OCO3)/C1=C\c1ccc2c(c1)OCO2	none (no result: NR1D1 modulator, PG9 Ab binder) | NR2E3 ag confirm-2 inactive | VP16 counter inactive
Cc1c(Br)c(=O)oc2c(C)c(O)ccc12	NR2E3 ag-2 21 | NR2E3 ag confirm-1 inactive | PPARg-NCOR2 ag inactive
O=C(O)CC(C(=O)O)N1C(=O)/C(=C/C=C/c2ccco2)SC1=S (centres undefined)	NR2E3 ag-2 39 | NR2E3 ag confirm-1 36 | PPARg-NCOR2 ag inactive
CN(CC(=O)NCCC1=CCCCC1)S(=O)(=O)c1ccc2c(c1)c(=O)n(C)c(=O)n2C	NR2E3 ag-2 24 | NR2E3 ag confirm-1 inactive | PPARg-NCOR2 ag inactive
c1ccc(COC2CCCN(Cc3nc(-c4cnccn4)no3)C2)cc1 (centres undefined)	none
Cc1ccccc1Oc1cc(NC(=O)CCCn2nc(C)c([N+](=O)[O-])c2C)cc([N+](=O)[O-])c1	none | NR2E3 ag confirm-2 inactive | VP16 counter inactive
CC(C)N(C(=O)[C@H]1CC(CC(=O)NCCCn2ccnc2)C(=O)N2CCc3c([nH]c4ccccc34)[C@]12C)C(C)C (some centres undefined)	none (no result: NR2E3 ag-2)
O=S(=O)(Nc1nc2cc3c(cc2nc1Cl)OCCO3)c1ccccc1	NR2E3 ag-2 30 | NR2E3 ag confirm-1 inactive | PPARg-NCOR2 ag inactive
CCN(CC)S(=O)(=O)c1cc(C(=O)OCC(=O)Nc2cccc(S(=O)(=O)N(C)C)c2)ccc1F	NR2E3 ag-2 22 | NR2E3 ag confirm-1 inactive | PPARg-NCOR2 ag inactive
O=C(O)CCCC[C@@H]1SC[C@@H]2NC(=O)N[C@@H]21	NR2E3 ag-2 93 | NR2E3 ag confirm-1 94 | PPARg-NCOR2 ag 94
CC1CCCCN1S(=O)(=O)c1ccc(N(C(=O)c2cnccn2)C(C(=O)NC2CCCCC2)c2cccs2)cc1 (centres undefined)	none | NR2E3 ag confirm-2 inactive | VP16 counter inactive
c1coc(-c2nc(-c3ccco3)c(-c3ccco3)nc2-c2ccco2)c1	NR2E3 ag-2 42 | NR2E3 ag confirm-1 inactive | PPARg-NCOR2 ag inactive
COc1cccc2cc(C(=O)C3=C(O)C(=O)N(Cc4ccco4)C3c3cccnc3)oc12 (centres undefined)	MC4R antag cAMP 29, NR2E3 ag-2 28 (no result: NR1D1 modulator, PG9 Ab binder) | NR2E3 ag confirm-1 20 | PPARg-NCOR2 ag 24 | cAMP nonselect 27 | MC4R antag conf 44
Cc1cccc(-n2c(SCN3C(=O)c4ccccc4C3=O)nc3ccccc3c2=O)c1	none (no result: MC4R antag cAMP, NR2E3 ag-1, MC4R barr agon, NR2E3 ag-2)
O=C(CS(=O)(=O)c1ccccc1)CS(=O)(=O)c1ccccc1	none (no result: MC4R antag cAMP, NR2E3 ag-1, MC4R barr agon, NR2E3 ag-2)
O=S(=O)(Nc1cc2nc3ccccc3nc2n1Cc1ccccc1)c1ccc(Cl)cc1	MC4R barr agon 15, NR2E3 ag-2 33 | NR2E3 ag confirm-1 inactive | PPARg-NCOR2 ag inactive | MC4R barr conf 10 | MOR-DOR barr ag inactive
CC(=O)Nc1ccc(SCC(=O)c2cc(C)n(-c3ccccc3)c2C)cc1	none | NR2E3 ag confirm-2 inactive | VP16 counter inactive
C=CCn1c(NS(=O)(=O)c2ccccc2)c(S(=O)(=O)c2ccc(C)cc2)c2nc3ccccc3nc21	NR2E3 ag-2 44 | NR2E3 ag confirm-1 inactive | PPARg-NCOR2 ag 88
O=C(NC1(C(F)(F)F)C(=O)Nc2c1c(=O)[nH]c(=O)n2Cc1ccco1)C1CCCCC1 (centres undefined)	none
Cc1c(CCOC(=O)CC23CC4CC(CC(C4)C2)C3)sc[n+]1CC(=O)c1ccccc1	none
Cc1cc(C(=O)OCC(=O)c2ccc(Br)s2)no1	MC4R antag cAMP 37, NR2E3 ag-2 25 (no result: PG9 Ab binder) | NR2E3 ag confirm-1 inactive | PPARg-NCOR2 ag inactive | cAMP nonselect inactive | MC4R antag conf inactive
O=C(Nc1ccccc1)Nc1cc(Cl)cc(Cl)c1	none
Cc1cc(NC(=O)c2cc(-c3ccc(O)cc3)on2)no1	none
COc1ccc(Nc2nc(N3CCCC3)c3ccccc3n2)cc1	none | NR2E3 ag confirm-2 inactive | VP16 counter inactive
CC(C)(C)c1ccc(-n2ncc3c2CCCC3NC(=O)CCN2CCCCC2=O)cc1 (centres undefined)	none | NR2E3 ag confirm-2 inactive | VP16 counter inactive
Cc1cnc(NC(=O)Cc2cccs2)s1	none
CC1Cc2cc(S(=O)(=O)N3CCN(c4ccccc4)CC3)ccc2N1C(=O)C1CC1 (centres undefined)	none
Cn1c2ccccc2c(=O)c2c(=O)n(Cc3ccco3)c(-c3ccc(F)cc3)nc21	NR2E3 ag-2 34 | NR2E3 ag confirm-1 inactive | PPARg-NCOR2 ag inactive
O=C(O)CCCN1C(=O)/C(=C/C=C/c2ccco2)SC1=S	NR2E3 ag-2 32 | NR2E3 ag confirm-1 inactive | PPARg-NCOR2 ag 20
